Compound activity (PubChem)
Only some compounds are listed: those with a hit (about 2.1% of all), similar ones and a draw of the others.
APJ agonist: activates the human apelin receptor APJ | P35414 | CHO-K1 APJ PathHunter beta-arrestin, luminescence; 0% DMSO wells, 100% apelin | activation, % at 20 µM | actives 0.11% (n = 330,000) | AID 2520;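 active = activation more than six SD over the plate average, tested at 20 µM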;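 note: 0% = DMSO alone and 100% = apelin-13 at 10 nM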
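Assay system – PathHunter CHO-K1 APJ (AGTRL-1) beta-arrestin reporter cells · Compound – one dose, 20 µM compound, 1% DMSO · Timing – compound 90 min 25 °C, reagent 1 h · Measured by – luminescence from split beta-galactosidase complementation, Galacton Star/Emerald II substrate · Measure – beta-arrestin recruitment to APJ as agonist activity, luminescent signal · Benchmarks – DMSO vs Apelin-13 10 nM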
CCR6 antag: blocks CCL20-driven beta-arrestin recruitment at human CCR6. CHO-K1 CCR6 PathHunter beta-arrestin, luminescence, CCL20-stimulated. AID 493098. inhibition, % at 20 µM. actives 0.49% (n = 340,000);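 active = compounds whose inhibition of the agonist-driven luminescence signal at 20 µM reaches about 50%, limit read from the data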;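 note: cells stimulated with CCL20 at 14 nM final; plate controls were DMSO with CCL20 for no effect and DMSO without agonist for full effect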
HTR2A ag: mouse HTR2A agonism via beta-arrestin recruitment; AID 624169; CHO-K1 mHTR2A beta-arrestin complementation, luminescence; percent of 30 µM serotonin response; activation, % at 7.6 µM; P35363; actives 0.66% (n = 360,000);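 active = activation above a run cutoff, the mean activation of all tested compounds plus 3 SD, cut at about 14% in these data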;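 note: 0% = plate median of compound wells and 100% = 30 µM serotonin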
EBI2 antag: antagonists of human EBI2 receptor. P32249. actives 0.81% (n = 360,000). AID 651636. EBI2 beta-arrestin recruitment, luminescence, 7a,25-OHC stimulated. inhibition, % at 5 µM; in the data active = inhibition above about 38%;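 note: enzyme fragment complementation signal reports receptor beta-arrestin coupling in cells; 0% = agonist plus DMSO wells and 100% = wells without agonist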
CXCR6 block: inhibitors of human CXCR6 receptor. inhibition, % at 20 µM. O00574. CHO-K1 PathHunter CXCR6 beta-arrestin, luminescence. actives 0.36% (n = 360,000); in the data active = inhibition above about 34%, passing the limit was not always enough;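 note: antagonist mode with CXCL16 agonist at 10 nM final; 0% = 10 nM CXCL16 with DMSO and 100% = unstimulated wells without agonist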
Target sequence (O00574 whole entry, looked up): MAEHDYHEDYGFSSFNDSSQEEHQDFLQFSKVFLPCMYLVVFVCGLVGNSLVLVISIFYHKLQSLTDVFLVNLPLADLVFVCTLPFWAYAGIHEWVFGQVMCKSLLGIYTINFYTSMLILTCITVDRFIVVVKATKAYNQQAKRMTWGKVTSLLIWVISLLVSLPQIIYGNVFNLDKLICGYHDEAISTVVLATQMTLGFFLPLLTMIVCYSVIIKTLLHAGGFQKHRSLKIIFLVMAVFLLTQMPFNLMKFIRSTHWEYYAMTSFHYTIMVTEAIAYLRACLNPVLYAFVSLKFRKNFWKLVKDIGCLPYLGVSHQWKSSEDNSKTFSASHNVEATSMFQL
APJ antag: blocks the human apelin receptor APJ. P35414. CHO-K1 APJ beta-arrestin complementation, luminescence. inhibition, % at 20 µM. actives 0.32% (n = 330,000). AID 2521;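 active = inhibition above about 40% at 20 µM, limit read from the data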;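 note: cells challenged with 10 nM apelin-13 agonist together with compound; plate controls were apelin-13 plus DMSO wells for no effect and DMSO wells lacking apelin-13 for full effect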
MOR ag counter: counter-screen for mouse HTR2A agonists: human mu opioid receptor agonists; shares compounds with HTR2A ag; U2OS OPRM1 beta-arrestin PathHunter, luminescence; DMSO 0%, DAMGO 9.3 µM 100%; activation, % at 9.3 µM; actives 5.3% (n = 2,300);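 active = mean activation above the mean of DMSO-only wells plus 3 SD, cut at about 0.5% in these data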
HTR2A ag conf: confirmation of mouse HTR2A serotonin receptor agonists. AID 624381. shares compounds with HTR2A ag. actives 19% (n = 2,300). activation, % at 7.6 µM. CHO-K1 PathHunter beta-arrestin recruitment, luminescence; DMSO 0%, 30 µM serotonin 100%;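 active = mean activation across triplicates above the hit threshold derived in the original primary screen, cut at about 15% in these data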
* hit, by the source's call; x = not tested or not shown.

SMILES	APJ agonist	CCR6 antag	HTR2A ag	EBI2 antag	CXCR6 block	APJ antag	MOR ag counter	HTR2A ag conf
C=C1C(=O)OC2CCN3CC=C(COC(=O)C(C)(O)C4(CO4)C1C)C23 (centres undefined)	x	x	-5	-7	-7	x	x	x
Cn1cccc1CN1CCN(C(=O)COc2ccccc2)CC1	-3	-18	-4	13	3	12	x	x
CNCC(=O)c1ccc(O)c(O)c1	x	x	31*	-2	-8	x	0	90*
CNCCc1c[nH]c2ccccc12	-5	-10	32*	0	1	-3	-1	16*
CCCN1CCc2cc(O)cc3c2[C@H]1Cc1ccc(O)c(O)c1-3	-1	3	48*	-5	-1	0	0	171*
O=C(NC(Cc1ccccc1)C(=O)N1CCC2(CC1)OCCO2)C1CCCCC1 (centres undefined)	-4	6	-5	-6	8	6	x	x
c1ccc2c(CN3CCCCCC3)c[nH]c2c1	-4	17	-5	-4	-4	17	x	x
CN(C)C(=S)SSC(=S)N(C)C	x	49	10	2	29	x	x	x
O=C1NC(=O)C(Cc2ccccc2)(Cc2ccccc2)C(=O)N1	x	-3	2	-1	-4	x	x	x
CCOC(=O)c1c(/N=C/C2C(=O)NC(=S)NC2=O)sc2c1CCC2	x	19	5	-8	4	x	x	x
CN1CCc2cc(O)cc3c2[C@H]1Cc1ccc(O)c(O)c1-3	-4	-14	57*	-6	-5	3	0	152*
FC(F)(F)Oc1ccc(NC2=NCCCS2)cc1	-2	13	15*	4	3	2	-1	-1
CNCCc1c[nH]c2ccc(O)cc12	2	0	59*	-3	2	-6	0	141*
O=C(c1cc(Br)ccc1Cl)N1CCC2(CC1)OCCO2	5	-5	1	-6	-5	9	x	x
O=C(Cc1ccccc1)N1CCN(Cc2c[nH]c3ccccc23)CC1	2	9	22*	7	1	2	-1	10
CCOc1ccccc1CNCCc1ccc2c(c1)OCO2	-2	17	53*	-12	10	-2	0	25*
C(CCc1nn[nH]n1)CCc1nn[nH]n1	-2	7	3	2	8	14	x	x
c1ccc(CNCCc2c[nH]c3ccccc23)cc1	0	1	41*	2	-7	16	-1	20*
Cc1cccc(CNCCc2c[nH]c3ccccc23)c1	-4	-7	33*	6	-6	18	0	15*
COc1cc(CN2CCN(C(=O)COc3ccccc3)CC2)cc(OC)c1OC	2	19	5	4	1	11	x	x
CCN1CCN(C(=O)COc2ccc(S(=O)(=O)Nc3ccc(Cl)cc3)cc2)CC1	-2	12	-11	-1	-3	10	x	x
Fc1cccc(CNCCc2c[nH]c3ccccc23)c1	-1	5	35*	7	-5	-22	0	39*
O=c1[nH]c2ccccc2n1C1CCN(C(c2ccccc2OC(F)(F)F)c2nnnn2-c2ccc3c(c2)OCCO3)CC1 (centres undefined)	x	x	15*	-42	6	x	x	11
Cc1nn(Cc2ccccc2)c(C)c1C(=O)NCc1ccccc1F	-2	2	-4	2	0	4	x	x
COc1cc(CNCCc2c[nH]c3ccccc23)cc(OC)c1	0	3	8	0	-1	-10	x	x
O=[N+]([O-])c1ccccc1CNCCc1c[nH]c2ccccc12	-4	-5	2	-7	1	10	x	x
